According to ChEMBL document CHEMBL1140775, “Low-density lipoprotein (LDL)-antioxidant lignans from Myristica fragrans seeds” (Bioorg Med Chem Lett, 2008):
Active and inactive are the calls of the source. The rule behind the calls is not given here.

Experiments:
Type in all cases: functional
[1] = Antioxidant activity assessed as inhibition of LDL-oxidation at 20 uM by TBARS assay
In short: (§1)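 Copper-mediated oxidation of human plasma LDL (120 µg/mL); oxidation quantified by TBARS formation. Mean of two independent experiments, each in duplicate.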

[2] = Antioxidant activity against LDL-oxidation by TBARS assay; in short: as §1
[3] = Antioxidant activity against LDL-oxidation assessed as conjugated diene formation lag time at 1.0 uM
In short: (§2)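 Human plasma LDL (120 µg protein/mL) oxidized with 5 µM CuSO4, with or without compound; conjugated diene formation read as absorbance at 234 nm every 10 min for 4 h. Lag time taken as elapsed time before onset of rapid conjugated hydroperoxide formation.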

[4] = Antioxidant activity assessed as inhibition of copper-mediated LDL-oxidation at 20 uM by relative electrophoretic mobility method
In short: (§3)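 LDL (120 µg/mL in PBS) incubated 12 h at 37 °C with 5 µM CuSO4 with or without compound. About 2.0 µg LDL protein run on 0.7% agarose gel, Coomassie-stained, densitometrically scanned; migration distance measured, protection expressed relative to native and fully oxidized LDL.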

[5] = Antioxidant activity assessed as inhibition of copper-mediated LDL-oxidation at 10 uM by relative electrophoretic mobility method; in short: as §3
[6] = Antioxidant activity assessed as inhibition of apoB100 fragmentation at 20 uM by SDS-PAGE method
In short: (§4)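 Human LDL in PBS incubated 4 h at 37 °C with 5 µM CuSO4 with or without compound. About 2.0 µg LDL protein run on 7.5% SDS-PAGE, Coomassie-stained, densitometrically scanned; apoB-100 band area given as absorbance units per mm.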

[7] = Antioxidant activity assessed as inhibition of apoB100 fragmentation at 10 uM by SDS-PAGE method; in short: as §4
[8] = tested on: THP-1; assay: Antioxidant activity against LDL-oxidation in human THP1 cells assessed as malondialdehyde level per mg of LDL protein at 1 uM
In short: (§5)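 PMA-differentiated THP-1 macrophages incubated 24 h at 37 °C in serum-free RPMI 1640 with LDL (100 µg/mL) and 2 µM Cu2+, with or without compound. TBARS measured directly in harvested medium, expressed as MDA nmol/mg LDL protein; mean ± SD, n = 3.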

[9] = tested on: THP-1; assay: Antioxidant activity against LDL-oxidation in human THP1 cells assessed as malondialdehyde level per mg of LDL protein at 5 uM; in short: as §5
[10] = Antioxidant activity against LDL-oxidation assessed as conjugated diene formation lag time at 3.0 uM; in short: as §2

SMILES | IC50 [2] | inhibition [1] | also measured
COc1cc(C[C@H](C)[C@H](C)Cc2ccc(O)c(O)c2)ccc1O | 3.6 µM | 91% | 
COc1cc([C@H]2c3cc4c(cc3C[C@@H](C)[C@@H]2C)OCO4)ccc1O | 7.3 µM | 40.9% | 
C[C@H](Cc1ccc2c(c1)OCO2)[C@H](C)Cc1ccc2c(c1)OCO2 |  | 0% | Activity [2]: inactive
COc1cc(C[C@@H](C)[C@@H](C)Cc2ccc(O)c(OC)c2)ccc1O [MESODIHYDROGUAIARETIC ACID] | 2.6 µM | 93% | Activity [3]: 140 min; inhibition [4]: 82%; inhibition [5]: 72%; inhibition [6]: 93%; inhibition [7]: 54%; Activity [8]: 306.3 nmol; Activity [9]: 35.2 nmol
CC(C)(Sc1cc(C(C)(C)C)c(O)c(C(C)(C)C)c1)Sc1cc(C(C)(C)C)c(O)c(C(C)(C)C)c1 [PROBUCOL] | 3.1 µM | 92% | Activity [10]: 67 min

The next lines start with results.

IC50 [2] | SMILES | inhibition [1] | also measured
7.9 µM | COc1cc(C(OC)C(C)C(C)Cc2ccc3c(c2)OCO3)ccc1O (centres undefined) | 28.9% | 
6.3 µM | COc1cc([C@@H](O)[C@H](C)[C@H](C)Cc2ccc3c(c2)OCO3)ccc1O | 45.7% | 
7.5 µM | COc1cc(C[C@H](C)[C@H](C)Cc2ccc3c(c2)OCO3)ccc1O [AUSTROBAILIGNAN 6] | 64.5% | 
